Assay results from ChEMBL document CHEMBL2069230, “Synthesis, biological evaluation, and docking studies of 3-(substituted)-aryl-5-(9-methyl-3-carbazole)-1H-2-pyrazolines as potent anti-inflammatory and antioxidant agents” (Bioorg Med Chem Lett, 2012).

Key:
[1] = system: Radical scavenging activity; assay: Antioxidant activity assessed as DPPH radical scavenging activity at 100 uM after 20 mins by spectrophotometry; assay type: functional
Method in brief: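 Test solution (0.1 mM) mixed with an equal quantity of 0.1 mM DPPH in ethanol; 20 min at room temperature, then DPPH reduction read as absorbance at 517 nm. Ascorbic acid (0.1 mM) as reference.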

[2] = biological target: Prostaglandin G/H synthase 1 (Homo sapiens) (UniProt P23219); assay: Inhibition of COX1 peroxidase activity assessed as formation of TMPD at 100 uM by colorimetric analysis
Prostaglandin G/H synthase 1 (Homo sapiens), sequence (P23219 whole entry): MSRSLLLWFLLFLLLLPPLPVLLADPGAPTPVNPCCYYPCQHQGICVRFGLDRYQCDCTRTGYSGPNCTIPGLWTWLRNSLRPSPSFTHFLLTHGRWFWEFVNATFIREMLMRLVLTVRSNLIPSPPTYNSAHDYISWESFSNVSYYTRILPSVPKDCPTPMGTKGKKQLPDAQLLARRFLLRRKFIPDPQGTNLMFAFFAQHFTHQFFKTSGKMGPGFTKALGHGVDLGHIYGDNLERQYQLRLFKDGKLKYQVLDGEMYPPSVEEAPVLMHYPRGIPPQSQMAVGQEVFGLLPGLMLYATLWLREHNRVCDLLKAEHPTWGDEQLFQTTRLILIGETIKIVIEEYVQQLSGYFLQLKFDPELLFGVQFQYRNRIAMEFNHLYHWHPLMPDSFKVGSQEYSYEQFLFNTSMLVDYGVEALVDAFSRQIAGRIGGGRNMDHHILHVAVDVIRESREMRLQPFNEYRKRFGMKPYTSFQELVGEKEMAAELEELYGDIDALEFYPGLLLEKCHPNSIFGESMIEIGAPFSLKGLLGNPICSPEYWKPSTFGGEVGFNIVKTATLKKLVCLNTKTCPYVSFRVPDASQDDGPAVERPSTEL
Method in brief: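 COX-1 peroxidase activity: assay buffer, heme and enzyme with sample (0.1 mM); oxidized TMPD appearance monitored colorimetrically at 590 nm.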

[3] = Antioxidant activity assessed as H2O2-induced hydroxyl radical scavenging activity at 100 uM after 5 mins by spectrophotometry; assay type: functional
Method in brief: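 Mixture of FeCl2 (1 mM), 1,10-phenanthroline (1 mM), phosphate buffer (0.2 M, pH 7.8), H2O2 (0.17 M) and sample (0.1 mM); reaction started with H2O2, 5 min at room temperature, absorbance at 560 nm. Ascorbic acid (0.1 mM) reference.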

[4] = species: Homo sapiens; assay: Selectivity ratio of inhibition of COX2 to inhibition of COX1
[5] = Antioxidant activity assessed as superoxide radical scavenging activity at 100 uM after 5 mins by NBT reduction assay; assay type: functional
Method in brief: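 Superoxide generated in Tris-HCl (100 mM, pH 7.4) with NBT (300 µM), NADH (936 µM) and sample (0.1 mM); NBT reduction read after 5 min at room temperature as absorbance at 560 nm. Ascorbic acid (0.1 mM) reference.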

[6] = system: Mus musculus; assay: Antiinflammatory activity in AKR mouse assessed as inhibition of carrageenan-induced paw edema at 0.01 mmol/kg dosed intradermally after 3.5 hrs relative to vehicle-treated control; assay type: functional
Method in brief: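 Edema induced in right hind paw of AKR mice (both sexes, pregnant females excluded, fasted during experiment) by intradermal 0.05 mL of 2% carrageenin in water; 6–10 animals per group. Paw weight increase, injected vs uninjected paw, compared with water-treated controls as percent edema inhibition; experiments in duplicate, mean of two.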

[7] = system: Mus musculus; assay: Toxicity in carrageenan-challenged AKR mouse up to 0.5 mmol/kg dosed intradermally; assay type: organism-based; conditions: in vivo, other

Structure (SMILES) | inhibition [2] [%] | Selectivity ratio [4] | Activity [1] [%] | Activity [3] [%] | Activity [5] [%] | inhibition in vivo at 10 µmol/kg [6] [%] | Activity [7]
Cn1c2ccccc2c2cc(C3CC(c4ccc(F)c(F)c4)=NN3)ccc21 (stereo unspecified) | 90.8 | 0.22 | 79.8 | 63.2 | 69.4 |  | 
COc1ccc(C2=NNC(c3ccc4c(c3)c3ccccc3n4C)C2)cc1 (stereo unspecified) | 20.6 | 4.06 | 80.8 | 58.2 | 56.2 | 51.4 | Non-toxic
Cn1c2ccccc2c2cc(C3CC(c4ccc([N+](=O)[O-])cc4)=NN3)ccc21 (stereo unspecified) | 14.2 | 1.3 | 81.1 | 64.8 | 65.1 |  | 
O=C1O[C@H]([C@@H](O)CO)C(O)=C1O |  |  | 91.5 | 88.3 | 52 |  | 
Cn1c2ccccc2c2cc(C3CC(c4cccs4)=NN3)ccc21 (stereo unspecified) | 18.5 | 2.61 | 85.3 | 63.1 | 81.1 | 42.2 | Non-toxic
Cn1c2ccccc2c2cc(C3CC(c4ccc(F)cc4)=NN3)ccc21 (stereo unspecified) | 46.2 | 0.49 | 79.3 | 54.6 | 45.6 |  | 

Continued, in another order:

inhibition [2] [%] | Selectivity ratio [4] | Structure (SMILES) | Activity [1] [%] | Activity [3] [%] | Activity [5] [%] | inhibition in vivo at 10 µmol/kg [6] [%] | Activity [7]
24.1 | 3.66 | COc1ccc(C2=NNC(c3ccc4c(c3)c3ccccc3n4C)C2)cc1OC (stereo unspecified) | 84 | 69.3 | 69.4 | 60.3 | Non-toxic
23.5 | 3.69 | COc1cc(OC)c(C2=NNC(c3ccc4c(c3)c3ccccc3n4C)C2)c(OC)c1 (stereo unspecified) | 86 | 74.3 | 70.4 | 54.3 | Non-toxic
10.4 | 2.58 | Cn1c2ccccc2c2cc(C3CC(c4ccc(F)cc4F)=NN3)ccc21 (stereo unspecified) | 83.8 | 60.2 | 63.2 |  | 
87.4 | 1.02 | Cn1c2ccccc2c2cc(C3CC(c4ccc(Br)cc4)=NN3)ccc21 (stereo unspecified) | 80.6 | 57.5 | 56.2 |  | 
12.2 | 1.34 | Cn1c2ccccc2c2cc(C3CC(c4ccc(Cl)c(Cl)c4)=NN3)ccc21 (stereo unspecified) | 87.4 | 65.1 | 61.4 |  | 
8.85 | 1.14 | Cn1c2ccccc2c2cc(C3CC(c4cc(Cl)ccc4Cl)=NN3)ccc21 (stereo unspecified) | 91.7 | 78.6 | 86.3 |  | 
10.2 | 1.24 | Cn1c2ccccc2c2cc(C3CC(c4ccc(Cl)cc4)=NN3)ccc21 (stereo unspecified) | 79.3 | 55 | 62.4 |  | 
20.1 | 2.06 | Cn1c2ccccc2c2cc(C3CC(c4ccccn4)=NN3)ccc21 (stereo unspecified) | 72 | 54.8 | 62.2 |  | 
10.2 | 2.16 | Cn1c2ccccc2c2cc(C3CC(c4ccccc4)=NN3)ccc21 (stereo unspecified) | 79.9 | 63.5 | 63.2 |  | 
24.1 | 1.68 | Cn1c2ccccc2c2cc(C3CC(c4ccc(Cl)cc4Cl)=NN3)ccc21 (stereo unspecified) | 92.1 | 69.3 | 81.7 |  | 
